Results gathered from unrelated publications.
Compare with care: the assays were run in different laboratories.
CHRM5: Muscarinic acetylcholine receptor M5 (CHRM5, Homo sapiens, UniProt P08912)
PROK: Proteinase K (PROK, Engyodontium album, UniProt P06873)
TPR: Trypanothione reductase (TPR, Trypanosoma cruzi, UniProt P28593)

SMILES	target	read-out	mode	technique	notes	quantity	value
C=CCn1c2cc(OC(=O)CCCCN3CCN(Cc4cccc(C)c4)CC3)ccc2c2ccnc(C)c21	Cholinesterase (BCHE, Homo sapiens, UniProt P06276)	enzyme activity	inhibitor	Ellman		IC50	0.251 µM
CC(C)C(Nc1nc(Cl)nc2c1ncn2[C@H]1[C@H](O)[C@H](O)[C@]2(CO)C[C@H]12)C(C)C	CHRM5	ligand displacement		radioligand		Ki	> 6.3 µM
OC[C@H]1O[C@H]([S-])[C@H](O)[C@@H](O)[C@@H]1O.[Au+]	Tyrosine-protein phosphatase non-receptor type 12 (PTPN12, Homo sapiens, UniProt Q05209)	enzyme activity	inhibitor	fluorescence		IC50	8 µM
O=C(Nc1cccc(-c2ccn3c(CC4CC4)nnc3c2C(F)(F)F)c1)c1ccc(S(=O)(=O)F)cc1	Metabotropic glutamate receptor 3 (GRM3, Homo sapiens, UniProt Q14832)	calcium signal	agonist			EC50	> 50.1 µM
CC(C)(C)[C@H](Nc1nc(Cl)nc2c1ncn2[C@H]1[C@H](O)[C@H](O)[C@]2(CO)C[C@H]12)C1CC1	CHRM5	ligand displacement		radioligand		Ki	> 6.2 µM
Cc1cc(C)c2[nH]c(=O)c(CN(CCO)C(=S)Nc3ccc(N4CCOCC4)cc3)cc2c1	Beta-glucuronidase (uidA, Escherichia coli, UniProt P05804)	enzyme activity	inhibitor			EC50	3.1 µM
C[C@H](NC(=O)Cc1ccccc1)C(=O)N[C@H](Cc1c[nH]c2ccccc12)C(=O)NCCc1ccccc1	Bombesin receptor subtype-3 (Brs3, Mus musculus, UniProt O54798)	calcium signal	agonist	fluorescence		EC50	0.0333 µM
CCCCc1cc2cc(-n3nc(C)c4c3CC(C)(C)CC4=O)cc(N[C@H]3CC[C@H](O)CC3)c2c(=O)[nH]1	Heat shock protein HSP 90-beta (HSP90AB1, Homo sapiens, UniProt P08238)	ligand displacement		FP		IC50	0.186 µM
C/C=C1\NC(=O)[C@@H](NC(=O)[C@@H](NC(=O)C/C(=C/Cl)CC)C(C)C)[C@@H](C)OC(=O)[C@H](C(C)C)NC(=O)[C@H](Cc2ccc(O)cc2)N(C)C(=O)[C@H](Cc2ccccc2)N2C(=O)[C@H](CC[C@H]2O)NC1=O	PROK	enzyme activity	inhibitor	fluorescence		IC50	> 5 µM
CNC(=O)[C@@]12C[C@@H]1[C@@H](n1cnc3c(NC)nc(C#Cc4ccc(Cl)s4)cc31)[C@H](O)[C@@H]2O	Sodium-dependent noradrenaline transporter (SLC6A2, Homo sapiens, UniProt P23975)	ligand displacement		radioligand	cell membranes	Ki	> 10 µM
O=c1c2ccccc2[se]n1-c1ccccc1	TPR	enzyme activity	inhibitor	absorbance		IC50	1.36 µM
O=C(O)c1ccccc1-c1c2cc(Br)c(=O)cc-2oc2[c]([Hg+])c(O)c(Br)cc12	PROK	binding		ITC		Kd	~3000 µM
CNC1CC(c2ccc(Cl)c(Cl)c2)c2ccccc21 (stereo not drawn)	TPR	enzyme activity	inhibitor	absorbance		IC50	7.26 µM
CC(=O)Nc1ccc(O)cc1	Ribosyldihydronicotinamide dehydrogenase [quinone] (NQO2, Homo sapiens, UniProt P16083)	enzyme activity	inhibitor			Ki	> 1000 µM
CSCC[C@H](NC(=O)[C@H](CCC(N)=O)NC(=O)[C@H](C)NC(=O)[C@H](CO)NC(=O)[C@@H](N)CO)C(=O)N[C@@H](CC(N)=O)C(=O)N[C@@H](CC(C)C)C(=O)N[C@@H](CC(N)=O)C(=O)N[C@H](C(=O)N[C@@H](Cc1ccccc1)C(=O)N[C@@H](CC(C)C)C(=O)N[C@@H](CC(N)=O)C(=O)O)[C@@H](C)O	1-deoxy-D-xylulose 5-phosphate reductoisomerase (Escherichia coli K-12, UniProt P45568)	enzyme activity	inhibitor	absorbance	with preincubation	IC50	266 µM
